Assay results from ChEMBL document CHEMBL1122242, “Phenylenebis(oxy)bis[2,2-dimethylpentanoic acid]s: agents that elevate high-density lipoproteins” (1983).

How the values were obtained:
Type in all cases: functional
Rattus norvegicus [1] = organism: Rattus norvegicus; assay: Hypolipidemic effects(liver weight) in male rats
Summary of the method: (§1)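 Male rats, 10 per group, fed 7 days on chow with 10% fat (5.5% added peanut oil), 1.5% cholesterol and 0.1% cholic acid. Oral gavage on days 4-7 in 4% acacia, usually 50 mg/kg daily. Fasted overnight, killed day 8, atrial blood into EDTA. Plasma cholesterol, TG and HDL cholesterol (after MnCl2/heparin precipitation) by Autoanalyzer. % change vs controls, Student's t test.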

Rattus norvegicus [2] = assay: Hypolipidemic effects (high-density lipoprotein (HDL) cholesterol) in male rats; Compound was screening orally at 50 mg/Kg; summary of the method: as §1
Rattus norvegicus [3] = organism: Rattus norvegicus; assay: Hypolipidemic effects(plasma cholesterol) in male rats; summary of the method: as §1
Rattus norvegicus [4] = organism: Rattus norvegicus; assay: Hypolipidemic effects(plasma TG) in male rats; summary of the method: as §1
Rattus norvegicus [5] = assay: Hypolipidemic effects (low-density lipoprotein (LDL) cholesterol) in male rats;Compound was screening orally at 50 mg/Kg; summary of the method: as §1
Rattus norvegicus [6] = assay: Hypolipidemic effects(liver weight) in male rats at 25 mg/kg
Summary of the method: (§2)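 Head-to-head oral dosing at 12.5, 25 and 50 mg/kg daily […] in male rats kept on a high lipid diet, alongside gemfibrozil reference. Plasma lipid fractions and liver weight expressed as % change vs controls.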

Rattus norvegicus [7] = assay: Hypolipidemic effects (high-density lipoprotein (HDL) cholesterol) in male rats at 25 mg/kg; summary of the method: as §2
Rattus norvegicus [8] = assay: Hypolipidemic effects (Low-density lipoprotein (LDL) cholesterol) in male rats at 25 mg/kg; summary of the method: as §2
Rattus norvegicus [9] = assay: Hypolipidemic effects(plasma TG) in male rats at 12.50 mg/kg; conditions: dose 12.5 mg/kg; summary of the method: as §2
Rattus norvegicus [10] = assay: Hypolipidemic effects (high-density lipoprotein (HDL) cholesterol) in male rats at 12.50 mg/kg; conditions: dose 12.5 mg/kg; summary of the method: as §2
Rattus norvegicus [11] = assay: Hypolipidemic effects(plasma cholesterol) in male rats at 12.50 mg/kg; conditions: dose 12.5 mg/kg; summary of the method: as §2
Rattus norvegicus [12] = assay: Hypolipidemic effects(liver weight) in male rats at 12.50 mg/kg; conditions: dose 12.5 mg/kg; summary of the method: as §2
Rattus norvegicus [13] = assay: Hypolipidemic effects(plasma cholesterol) in male rats at 25 mg/kg; summary of the method: as §2
Rattus norvegicus [14] = assay: Hypolipidemic effects as the ratio of (HDL/LDL) in male rats at dose 25 mg/kg.
Summary of the method: (§3)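 Male rats on a high lipid diet, dosed orally […] at 12.5, 25 or 50 mg/kg, with gemfibrozil reference. HDL/LDL (VLDL included) ratio from densitometry of polyacrylamide gel electrophoresis patterns of plasma. Expressed as % change vs controls.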

Rattus norvegicus [15] = assay: Hypolipidemic effects as the ratio of (HDL/LDL) in male rats at dose 12.5 mg/kg.; summary of the method: as §3
Rattus norvegicus [16] = assay: Hypolipidemic effects (Low-density lipoprotein (LDL) cholesterol) in male rats at 50 mg/kg; Compound was screening orally at 50 mg/Kg; summary of the method: as §1
Rattus norvegicus [17] = assay: Hypolipidemic effects (high-density lipoprotein (HDL) cholesterol) in male rats at 50 mg/kg; Compound was screening orally at 50 mg/Kg; summary of the method: as §1
Rattus norvegicus [18] = assay: Hypolipidemic effects(plasma TG) in male rats at 25 mg/kg; summary of the method: as §2
Rattus norvegicus [19] = assay: Hypolipidemic effects(plasma TG) in male rats at 50 mg/kg; summary of the method: as §2
Rattus norvegicus [20] = assay: Hypolipidemic effects(plasma cholesterol) in male rats at 50 mg/kg; summary of the method: as §2
Rattus norvegicus [21] = assay: Hypolipidemic effects (Low-density lipoprotein (LDL) cholesterol) in male rats at 12.50 mg/kg; conditions: dose 12.5 mg/kg; summary of the method: as §2
Rattus norvegicus [22] = assay: Hypolipidemic effects as the ratio of (HDL/LDL) in male rats at dose 50 mg/kg.; summary of the method: as §3
Rattus norvegicus [23] = assay: Hypolipidemic effects(liver weight) in male rats at 50 mg/kg; summary of the method: as §2
Rattus norvegicus [24] = assay: Hypolipidemic effects (high-density lipoprotein (HDL) cholesterol) in male rats;Compound was screening orally at 50 mg/Kg; summary of the method: as §1
Rattus norvegicus [25] = assay: Hypolipidemic effects (low-density lipoprotein (LDL) cholesterol) in male rats; Compound was screening orally at 50 mg/Kg; summary of the method: as §1
Rattus norvegicus [26] = organism: Rattus norvegicus; assay: Hypolipidemic effects (low-density lipoprotein (LDL) cholesterol) in male rats; summary of the method: as §1
Rattus norvegicus [27] = assay: Hypolipidemic effects (Low-density lipoprotein (LDL) cholesterol) in male rats at 50 mg/kg; summary of the method: as §2
Rattus norvegicus [28] = assay: Hypolipidemic effects (high-density lipoprotein (HDL) cholesterol) in male rats at 50 mg/kg; summary of the method: as §2

SMILES | Change (Rattus norvegicus [1]) | Change (Rattus norvegicus [2]) | Change (Rattus norvegicus [3]) | Change (Rattus norvegicus [4]) | Change (Rattus norvegicus [5]) | Change (Rattus norvegicus [24]) | Change (Rattus norvegicus [25]) | also measured
CC(C)(Oc1cccc(OC(C)(C)C(=O)O)c1)C(=O)O | 0% | 0% | 0% | 0% | 0% | – | – | –
COC(=O)C(C)(C)CCCOc1ccc(OCCCC(C)(C)C(=O)OC)c(C)c1 | – | – | – | – | – | – | – | Change (Rattus norvegicus [6]): 25%; Change (Rattus norvegicus [7]): 269%; Change (Rattus norvegicus [8]): -65%; Change (Rattus norvegicus [9]): 0%; Change (Rattus norvegicus [10]): 102%; Change (Rattus norvegicus [11]): -43%; Change (Rattus norvegicus [12]): 13%; Change (Rattus norvegicus [13]): -41%; Change (Rattus norvegicus [14]): 452%; Change (Rattus norvegicus [15]): 142%; Change (Rattus norvegicus [16]): -71%; Change (Rattus norvegicus [17]): 743%; Change (Rattus norvegicus [18]): 0%; Change (Rattus norvegicus [19]): 62%; Change (Rattus norvegicus [20]): -37%; Change (Rattus norvegicus [21]): -54%; Change (Rattus norvegicus [22]): 1009%; Change (Rattus norvegicus [23]): 38%
CC(C)(CO)CCCCOc1ccc(OCCCCC(C)(C)CO)cc1 | 30% | 907% | 0% | 0% | -54% | – | – | –
COC(=O)C(C)(C)CCCSc1ccc(Oc2ccc(SCCCC(C)(C)C(=O)OC)cc2)cc1 | 4% | 0% | -29% | 0% | -31% | – | – | –
COC(=O)C(C)(C)CCCOc1ccc(OCCCC(C)(C)C(=O)OC)c(F)c1 | 41% | – | -30% | 0% | -65% | 347% | – | –
CCC(=O)c1cc(OCCCC(C)(C)C(=O)OC)ccc1OCCCC(C)(C)C(=O)OC | 40% | – | 0% | 0% | – | 723% | -57% | –
COC(=O)C(C)(C)CCCOc1cccc(OCCCC(C)(C)C(=O)OC)c1N | 8% | 46% | -37% | -41% | -42% | – | – | –
CC(O)c1cc(OCCCC(C)(C)C(=O)O)ccc1OCCCC(C)(C)C(=O)O (centres undefined) | 12% | 525% | -27% | 0% | -70% | – | – | –
CC(C)(CCCOc1ccc(OCCCC(C)(C)C(=O)O)c(C(=O)O)c1)C(=O)O | 0% | – | 0% | 0% | – | 0% | -17% | –
CCCC(=O)c1cc(OCCCC(C)(C)C(=O)OC)ccc1OCCCC(C)(C)C(=O)OC | 34% | – | 39% | 0% | – | 1100% | -52% | –
COC(=O)C(C)(C)CCCOc1cccc(OCCCC(C)(C)C(=O)OC)c1C(C)=O | 0% | 0% | -38% | 0% | -40% | – | – | –
CC(C)(CCCOc1ccc(OCCCC(C)(C)C(=O)O)cc1)C(=O)O | – | 44% | -45% | 0% | – | 791% | -27% | –
COC(=O)C(C)(C)CCCOc1cccc(OC)c1OCCCC(C)(C)C(=O)OC | 0% | – | 0% | 0% | – | 0% | – | Change (Rattus norvegicus [26]): 0%
CC(C)(CCCOc1ccc(OCCCC(C)(C)C(=O)O)c(-c2ccc(Cl)cc2)c1)C(=O)O | 17% | 224% | -47% | -29% | -78% | – | – | –
COC(=O)C(C)(C)CCCOc1ccc(-c2ccccc2)c(OCCCC(C)(C)C(=O)OC)c1 | 6% | – | 0% | 0% | – | 40% | -25% | –
CC(C)(CCCOc1ccc(OCCCC(C)(C)C(=O)O)c(CO)c1)C(=O)O | 9% | 319% | 40% | 18% | 0% | – | – | –

SMILES | Change (Rattus norvegicus [1]) | Change (Rattus norvegicus [2]) | Change (Rattus norvegicus [3]) | Change (Rattus norvegicus [4]) | Change (Rattus norvegicus [5]) | Change (Rattus norvegicus [24]) | Change (Rattus norvegicus [25]) | also measured
O=C(O)C1(CCCCOc2ccc(OCCCCC3(C(=O)O)CCC3)cc2)CCC1 | 0% | – | -23% | 0% | -32% | 55% | – | –
CC(C)(CCCCOc1cccc(OCCCCC(C)(C)C(=O)O)c1)C(=O)O | 18% | – | -37% | 41% | – | 317% | -52% | –
COC(=O)C(C)(C)CCCOc1cc(OC)c(OCCCC(C)(C)C(=O)OC)cc1OC | 0% | – | -33% | 0% | – | 39% | – | –
COC(=O)C(C)(C)CCCOc1ccc(C=N/N=C(/N)S)c(OCCCC(C)(C)C(=O)OC)c1 | 38% | 280% | -60% | -50% | -83% | – | – | –
COC(=O)C(C)(C)CCCOc1ccc(OCCCC(C)(C)C(=O)OC)c(OC)c1 | 30% | – | -26% | 0% | – | 566% | -31% | –
COC(=O)C(C)(C)CCCOc1ccc(OCCCC(C)(C)C(=O)OC)c(C(=O)c2ccccc2)c1 | 11% | – | 0% | 43% | -42% | 421% | – | –
CC(C)(CCCOc1ccc(OCCCC(C)(C)C(=O)O)c(Cl)c1)C(=O)O | – | – | – | – | – | – | – | Change (Rattus norvegicus [6]): 18%; Change (Rattus norvegicus [7]): 206%; Change (Rattus norvegicus [27]): -62%; Change (Rattus norvegicus [8]): -77%; Change (Rattus norvegicus [9]): -28%; Change (Rattus norvegicus [10]): 94%; Change (Rattus norvegicus [11]): -65%; Change (Rattus norvegicus [12]): 8%; Change (Rattus norvegicus [13]): -60%; Change (Rattus norvegicus [14]): 493%; Change (Rattus norvegicus [15]): 242%; Change (Rattus norvegicus [16]): -62%; Change (Rattus norvegicus [17]): 753%; Change (Rattus norvegicus [18]): -31%; Change (Rattus norvegicus [19]): 0%; Change (Rattus norvegicus [20]): -53%; Change (Rattus norvegicus [21]): -74%; Change (Rattus norvegicus [22]): 1445%; Change (Rattus norvegicus [23]): 38%; Change (Rattus norvegicus [28]): 753%
CC(C)(CCCOc1ccc(C(=O)c2ccccc2)c(OCCCC(C)(C)C(=O)O)c1)C(=O)O | 11% | 169% | 0% | 57% | -10% | – | – | –
CC(C)(CCCOc1cc(Cl)c(OCCCC(C)(C)C(=O)O)cc1Cl)C(=O)O | 41% | – | -55% | 35% | – | 384% | – | –
CCCC(O)c1cc(OCCCC(C)(C)C(=O)O)ccc1OCCCC(C)(C)C(=O)O (centres undefined) | 37% | 1292% | 61% | 0% | -45% | – | – | –
Cc1ccc(-c2cc(OCCCC(C)(C)C(=O)O)ccc2OCCCC(C)(C)C(=O)O)cc1 | 0% | 66% | -32% | -27% | -42% | – | – | –
CC(C)(CCOc1cccc(OCCC(C)(C)C(=O)O)c1)C(=O)O | 17% | – | -28% | 240% | – | 383% | -46% | –
CC(C)(CCCOc1ccc(OCCCC(C)(C)C(=O)O)c(-c2ccccc2)c1)C(=O)O | – | – | – | – | – | – | – | Change (Rattus norvegicus [6]): 22%; Change (Rattus norvegicus [7]): 741%; Change (Rattus norvegicus [8]): -72%; Change (Rattus norvegicus [9]): 32%; Change (Rattus norvegicus [10]): 518%; Change (Rattus norvegicus [11]): -53%; Change (Rattus norvegicus [12]): 13%; Change (Rattus norvegicus [13]): -52%; Change (Rattus norvegicus [14]): 1798%; Change (Rattus norvegicus [15]): 945%; Change (Rattus norvegicus [16]): -85%; Change (Rattus norvegicus [17]): 1410%; Change (Rattus norvegicus [18]): 82%; Change (Rattus norvegicus [19]): 31%; Change (Rattus norvegicus [20]): -27%; Change (Rattus norvegicus [21]): -78%; Change (Rattus norvegicus [22]): 2432%; Change (Rattus norvegicus [23]): 34%
CC(C)(CCCCCOc1cccc(OCCCCCC(C)(C)C(=O)O)c1)C(=O)O | 0% | – | -22% | 0% | – | 48% | -27% | –
COC(=O)C(C)(C)CCCOc1ccc(OCCCC(C)(C)C(=O)OC)c(/C=N/NC(N)=O)c1 | 4% | – | -28% | 0% | – | 0% | -33% | –
